Measured values published in ChEMBL document CHEMBL4513216, “Probing the Open Global Health Chemical Diversity Library for Multistage-Active Starting Points for Next-Generation Antimalarials” (ACS Infect Dis, 2020).

Assay: Toxicity liver stage against HepG2, at 10uM
Type: cell-based
Set-up: test concentration 10 uM, cell line HepG2-A16-CD81EGFP
Conditions: human, HepG2-A16-CD81EGFP cells; read-out: INHIBITION
Summary of the method: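 Uninfected HepG2-A16-CD81EGFP cells, 3 × 10^3 per well, 1536-well, plated on prespotted compound at 10 μM final, parasite-free screening media added to match infected plates; puromycin 10 μM positive, DMSO 0.5% negative; run in parallel with 48 h PbLuc assay at 37 °C, 5% CO2; viability by CellTiter-Glo luminescence, normalized to controls.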

Compared with `O=C(NCCn1cccn1)C1CCC(=O)N(CC2CCCCC2)C1` (stereo not given), `O=S(=O)(C1CC1)N1CCc2ncc(Cn3cccn3)n2CC1` is higher in cytotoxicity at 10 µM: 6.8% for the first, 9.58% for the second.

Compared with `Cc1ccc(S(=O)(=O)c2ncccc2CN2CCOCC2)cc1`, `O=C(c1ccc(Cn2cc(Br)cn2)cc1)N1CCOCC1` is higher in cytotoxicity at 10 µM: -41% for the first, -13.6% for the second.

First: CCOCC1COCCC12CCN(C(=O)C1=CCCC1)CC2 (stereo not given)
Second: O=C(C1=CCCC1)N1C[C@@H]2COC[C@]2(COCC2CC2)C1
The cytotoxicity at 10 µM of the first is higher: -2.35% for the first, -96.2% for the second.

Compared with `CC(=O)NCC(=O)N1CCc2nc(-c3ccccc3)nc(C)c2CC1`, `Cc1nc(-c2ccc(F)cc2)nc2c1CCN(C(=O)CN(C)C)CC2` is higher in cytotoxicity at 10 µM: -2.54% for the first, -1.65% for the second.

First: CCOC(=O)C1CN(C(=O)COC)Cc2ncn(CC)c21 (stereo not given)
Second: Cc1nc(C)n(C2CCCN(C(=O)CCc3cscn3)C2)n1 (stereo not given)
The cytotoxicity at 10 µM of the first is lower: 6.01% for the first, 6.74% for the second.

First: COC1COC2(CCN(C(=O)c3ncccn3)CC2)C1 (stereo not given)
Second: CC(=O)N1Cc2ccccc2OC2(CCN(C(=O)C3CC3)CC2)C1
The cytotoxicity at 10 µM of the first is lower: 6.07% for the first, 9.91% for the second.

Compared with `CSCc1cccc(S(=O)(=O)N2CCCCC2)c1`, `Cc1nccn1-c1ccc(CNS(=O)(=O)N2CCCC(C)C2)cn1` (stereo not given) is lower in cytotoxicity at 10 µM: 6.61% for the first, 5.39% for the second.

Compared with `Cc1cc(C(F)(F)F)nn1C(C)C(=O)NN1CCN(C)CC1` (stereo not given), `CC(C)(C)C(O)CN1CCN(Cc2nccn2CC(F)(F)F)CC1` (stereo not given) is lower in cytotoxicity at 10 µM: 20.4% for the first, 4.77% for the second.

Going from `Cc1cc(N)n(-c2ccc3nnc(C)n3n2)n1` to `Cc1ccc(CNC(=O)Cn2ncc3c2c(C)nn3C)cc1`, the cytotoxicity at 10 µM rises from 5.89% to 22.2%.

First: COCCCNC(=O)c1cc(C(C)C)nc(N2CCCCCC2)n1
Second: CC(C)c1nc2c(n1C)CCN(CC(=O)NCc1ccccn1)C2
The cytotoxicity at 10 µM of the first is higher: 9.15% for the first, -8.52% for the second.

Compared with `COCCN1CCCC(c2ccnc3c(C(N)=O)cnn23)C1` (stereo not given), `CC(=O)N1CCCC(c2ccc(Cc3ccccc3)cn2)C1` (stereo not given) is lower in cytotoxicity at 10 µM: 2.05% for the first, -20.6% for the second.

Compared with `Fc1ccc(-c2cnc(C3CCNCC3)cn2)cc1`, `COc1ccc(C2CCCN2c2ccc(C#N)cn2)c(OC)c1` (stereo not given) is higher in cytotoxicity at 10 µM: -7.14% for the first, -3.42% for the second.

Compared with `CNC(=O)C1(C)CCCN1Cc1cnn(C)c1C` (stereo not given), `CCCn1ncc(CN2C[C@@H]3CCCN3C[C@H]2CCSC)c1C` is lower in cytotoxicity at 10 µM: 5.45% for the first, -11.2% for the second.

Going from `O[C@H]1CN(Cc2cccc(C(F)(F)F)c2)CC[C@@]12CCCO2` to `Nc1c(Cl)cnn1C1CCN(Cc2ccccc2)C1` (stereo not given), the cytotoxicity at 10 µM rises from -19.6% to 0.648%.

Compared with `CC(C)S(=O)(=O)N1CCC(c2[nH]ncc2S(C)(=O)=O)C1` (stereo not given), `CCNC(=O)NC1CCN(c2ccc(S(=O)(=O)CC)cc2)CC1` is higher in cytotoxicity at 10 µM: -21.5% for the first, 7.89% for the second.

First: CN(C)c1cncc(C2CCN(CC3(O)CCCCC3)CC2)n1
Second: CC(NC1CCN(CCc2ccncc2)CC1)c1cnn(C(C)C)c1 (stereo not given)
The cytotoxicity at 10 µM of the first is lower: -30% for the first, -4.97% for the second.

First: CCSCCN1CCCN(S(C)(=O)=O)CC1
Second: CC(C)(O)CN1CCN(C(=O)COCC(F)(F)F)CC1
The cytotoxicity at 10 µM of the first is higher: -2.75% for the first, -12.9% for the second.

Going from `CC(=O)NC(Cc1c[nH]c2cc(F)ccc12)C(=O)Nc1nonc1C` (stereo not given) to `Cc1cc(C)c(CNC(=O)C(C)Oc2ccccc2C#N)c(=O)[nH]1` (stereo not given), the cytotoxicity at 10 µM rises from -9.93% to 4.59%.

Compared with `CN1CCC(NC(=O)Nc2cnn(-c3ccccc3Cl)c2)C1=O` (stereo not given), `N#Cc1ccccc1N1CCCN(CC(=O)Nc2ccc(Cl)cn2)CC1` is higher in cytotoxicity at 10 µM: -4.17% for the first, -0.539% for the second.

First: Cc1cccc(Oc2ccccc2CNC(=O)C2CCC(=O)NC2)c1 (stereo not given)
Second: COC(=O)CNC(=O)c1cccc(C(=O)N(C)c2ccccc2)c1
The cytotoxicity at 10 µM of the first is higher: 10.6% for the first, 6.93% for the second.

First: CSc1ccsc1C(=O)NC(Cc1ccccc1)C(N)=O (stereo not given)
Second: CN(C)C(CNC(=O)c1ncoc1-c1ccccc1)c1ccsc1 (stereo not given)
The cytotoxicity at 10 µM of the first is lower: -5.24% for the first, -0.303% for the second.

Compared with `Cc1ccc(CNCc2nccn2C)c(OC(C)(C)C)c1`, `COc1ccc(-n2nc(C)c(C(C)=O)c2C)cc1CO` is higher in cytotoxicity at 10 µM: -2.58% for the first, 11.2% for the second.

Compared with `Cc1nc(S(=O)(=O)NCCC(=O)NCc2ccc(C#N)cc2)cn1C`, `CC(=O)NC(C)C(=O)N(Cc1ccc(C)c(C)c1)C1CC1` (stereo not given) is higher in cytotoxicity at 10 µM: 5.17% for the first, 8.77% for the second.

Going from `CC(C)(C)Cc1noc2ncc(C(=O)N3CCSCC3)cc12` to `Cc1nc(CN2CCCC(N(C)c3cnc4ccccc4n3)C2)no1` (stereo not given), the cytotoxicity at 10 µM falls from -0.779% to -14.6%.

Compared with `O=C(NCc1ccco1)Nc1ccc2nc(N3CCOCC3)oc2c1`, `O=C1N(c2ccsc2)CCC12CCCN(c1ncc(F)cn1)C2` (stereo not given) is lower in cytotoxicity at 10 µM: 4.17% for the first, -105% for the second.

First: Cc1nn(C(C)(C)C)c(C)c1C(=O)NCC1(C(N)=O)CCOCC1
Second: CCc1ncc2c(n1)CN(Cc1nc(C)c(C)o1)CC2
The cytotoxicity at 10 µM of the first is higher: 3.28% for the first, 2.92% for the second.

First: CC(C)c1nnc(CNc2nc(-c3cccnc3)nc3c2CCC3)n1C
Second: COc1ccc2[nH]cc(C(=O)N3CC[C@H](CO)[C@@H](O)C3)c(=O)c2c1
The cytotoxicity at 10 µM of the first is higher: 8.74% for the first, 1.26% for the second.

With `CCC[C@H]1CN(Cc2ccc3c(c2)OCCO3)C[C@@H]1NC(=O)COC` the cytotoxicity at 10 µM was -4.19%.
